Source: ChEMBL document CHEMBL1148634 (J Med Chem, 2006)
The source made the active and inactive calls. The rule behind the calls is not given here.

Experiments:
Melanophore [1] = assay: Agonist activity in Xenopus laevis melanophore assessed as potency for pigment aggregation; format: functional, cell-based
Outline: (§1)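 A clonal Xenopus laevis melanophore line was grown in 96-well plates, and medium was switched to 0.7 × L-15 18 h before testing. Initial absorbance at 630 nm was read, analogue was added, and final absorbance was read after 60 min. Response was the fractional change 1 − (Af/Ai).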

Melanophore [2] = assay: Antagonist activity in Xenopus laevis melanophore assessed as potency for pigment aggregation at 10 uM; format: functional, cell-based
Outline: (§2)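 Antagonism of the pigment aggregation response was tested on a clonal Xenopus laevis melanophore line.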

[3] = biological target: T1, Melatonin receptor type 1A (Homo sapiens, UniProt P48039); assay: Displacement of 2-[125I]iodomelatonin from human recombinant MT1 receptor expressed in NIH3T3 cells; format: cell-based
T1 sequence (P48039 whole entry): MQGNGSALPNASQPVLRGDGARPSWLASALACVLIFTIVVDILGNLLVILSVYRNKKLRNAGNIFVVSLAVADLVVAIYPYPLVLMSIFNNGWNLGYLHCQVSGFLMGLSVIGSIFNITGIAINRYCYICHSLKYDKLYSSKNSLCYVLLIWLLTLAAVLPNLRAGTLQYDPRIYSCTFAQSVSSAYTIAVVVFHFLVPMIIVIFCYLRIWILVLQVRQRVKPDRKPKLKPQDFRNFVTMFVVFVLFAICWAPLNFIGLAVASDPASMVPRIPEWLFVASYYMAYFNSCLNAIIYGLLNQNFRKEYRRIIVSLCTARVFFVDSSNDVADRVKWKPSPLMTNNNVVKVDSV

[4] = biological target: T2, Melatonin receptor type 1B (Homo sapiens, UniProt P49286); assay: Displacement of 2-[125I]iodomelatonin from human recombinant MT2 receptor expressed in NIH3T3 cells; format: cell-based
T2 sequence (P49286 whole entry): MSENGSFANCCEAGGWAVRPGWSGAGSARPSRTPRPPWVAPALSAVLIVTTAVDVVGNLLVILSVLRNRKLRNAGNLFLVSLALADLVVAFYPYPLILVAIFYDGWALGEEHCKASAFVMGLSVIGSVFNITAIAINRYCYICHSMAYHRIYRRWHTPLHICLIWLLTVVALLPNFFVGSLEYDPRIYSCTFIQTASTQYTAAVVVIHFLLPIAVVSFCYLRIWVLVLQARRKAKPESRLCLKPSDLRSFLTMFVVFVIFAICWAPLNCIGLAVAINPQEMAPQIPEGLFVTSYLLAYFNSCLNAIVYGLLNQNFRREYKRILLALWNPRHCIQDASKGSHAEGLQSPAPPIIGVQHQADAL

Melanophore [5] = assay: Potency for pigment aggregation in Xenopus laevis melanophore at 10 uM relative to melatonin; format: functional
[6] = biological target: T1, Melatonin receptor type 1A; assay: Activity at MT1 receptor expressed in NIH3T3 cells assessed as inhibition of […] cAMP synthesis; format: functional, cell-based; conditions: filed as antagonist
Outline: (§3)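 Antagonism was tested in NIH 3T3 cells expressing human MT1. […] Cyclic AMP was measured in duplicate by radioimmunoassay. Data are mean ± SEM of quadruplicate cell samples.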

[7] = biological target: T1, Melatonin receptor type 1A; assay: Activity at MT1 receptor expressed in NIH3T3 cells assessed as inhibition of forskolin-stimulated cAMP synthesis at 1 uM; format: functional, cell-based
Outline: (§4)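 NIH 3T3 cells stably expressing cloned human MT1 or MT2 receptors were pretreated with IBMX (25 µM, 10 min), then given forskolin (1 µM, 10 min) with or without test agent. Cyclic AMP was measured in duplicate by radioimmunoassay for each cell sample. Data are mean ± SEM of quadruplicate cell samples.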

Melanophore [8] = assay: Antagonist activity in Xenopus laevis melanophore assessed as potency for pigment aggregation; format: functional, cell-based; outline: as §2
Melanophore [9] = assay: Agonist activity in Xenopus laevis melanophore assessed as potency for pigment aggregation at 10 uM; format: functional, cell-based; outline: as §1
[10] = biological target: T1, Melatonin receptor type 1A; assay: Activity at MT1 receptor expressed in NIH3T3 cells assessed as inhibition of forskolin-stimulated cAMP synthesis; format: functional, cell-based; conditions: filed as agonist; outline: as §4
[11] = biological target: T3, Melatonin receptor type 1B (Homo sapiens) (UniProt P49286); assay: Activity at MT2 receptor expressed in NIH3T3 cells assessed as inhibition of forskolin-stimulated cAMP synthesis; format: functional, cell-based; conditions: filed as agonist; outline: as §4
T3 sequence (whole entry): T2 sequence (P49286 whole entry)

[12] = biological target: T1, Melatonin receptor type 1A; assay: Activity at MT1 receptor expressed in NIH3T3 cells assessed as inhibition of forskolin-stimulated cAMP synthesis at 10 uM; format: functional, cell-based; outline: as §4
[13] = biological target: T1, Melatonin receptor type 1A; assay: Activity at MT1 receptor expressed in NIH3T3 cells assessed as inhibition of […] cAMP synthesis at 10 uM; format: functional, cell-based; conditions: filed as antagonist; outline: as §3
[14] = Xenopus laevis, Melanophore, read-out: EC50

Row | Structure (SMILES) | EC50 (Melanophore [1]; [14]) | Activity (Melanophore [2]) | Ki [3] | Ki [4] | IC50 (Melanophore [8]) | also measured
1 | COc1ccc2[nH]cc(CCNC(C)=O)c2c1 [MELATONIN] | 0.063 nM | inactive | – | – | – | –
2 | CCC(=O)NCC(C)c1cn(C)c2ccc(OC)cc12 (configuration not stated) | 3.72 nM | inactive | 4.9 nM | 1.02 nM | – | –
3 | COc1ccc2c(c1)c(C(C)CNC(C)=O)cn2C (stereo in doubt; 6a) [listing 1 of 2 here] | – | inactive | – | – | – | –
4 | CCCC(=O)NCC1(c2cn(C)c3ccc(OC)cc23)CCC1 | 2 nM | inactive | 10.6 nM | 0.86 nM | – | Activity (Melanophore [5]): 92%; Activity [6]: Antagonist; Activity [7]: inactive
5 | CCC(=O)NCC(C)(C)c1cn(C)c2ccc(OC)cc12 | 1.26 nM | inactive | 6.03 nM | 1.15 nM | – | –
6 | CCC(=O)NCC1(c2cn(C)c3ccc(OC)cc23)CCC1 | 980 nM | – | 34 nM | 4.4 nM | 826 nM | Activity (Melanophore [5]): 20%
7 | COc1ccc2c(c1)c(C(C)CNC(C)=O)cn2C (stereo in doubt; 6a) [listing 2 of 2 here] | – | – | – | 0.41 nM | – | EC50 (Melanophore [1]; melanophore, read-out: EC50): 1.72 nM
8 | CCC(=O)NCC1(c2cn(C)c3ccc(OC)cc23)CC1 | 6.8 nM | inactive | 86 nM | 39 nM | – | –
9 | COc1ccc2c(c1)c(C(C)(C)CNC(=O)C1CCC1)cn2C | 57.5 nM | inactive | 170 nM | 33.1 nM | – | –
10 | COc1ccc2c(c1)c(C1(CNC(=O)C3CC3)CCCC1)cn2C | – | – | 468 nM | 257 nM | 1180 nM | Activity (Melanophore [9]): inactive
11 | CCCC(=O)NCC1(c2cn(C)c3ccc(OC)cc23)CC1 | 1.7 nM | inactive | 212 nM | 7.5 nM | – | Activity [10]: Agonist; Activity [11]: Agonist
12 | CCCC(=O)NCC1(c2cn(C)c3ccc(OC)cc23)CCCC1 | – | – | 589 nM | 85.1 nM | 1640 nM | Activity [12]: inactive; Activity (Melanophore [9]): inactive; Activity [13]: Antagonist
13 | COc1ccc2c(c1)c(C1(CNC(C)=O)CC1)cn2C | 10.5 nM | inactive | 176 nM | 90 nM | – | –
14 | CCCC(=O)NCC1(c2cn(C)c3ccccc23)CCC1 | – | – | 724 nM | 1740 nM | 3030 nM | EC50 (Melanophore [1]; melanophore): Not Active
15 | COc1ccc2c(c1)c(C(C)CNC(C)=O)cn2C (stereo in doubt; (-)6a) [listing 1 of 2 here] | – | inactive | – | – | – | –
16 | COc1ccc2c(c1)c(C1(CNC(=O)C3CC3)CCC1)cn2C | – | – | 307 nM | 138 nM | 2070 nM | Activity (Melanophore [9]): inactive
17 | COc1ccc2[nH]cc(C(C)CNC(C)=O)c2c1 (configuration not stated) | 0.049 nM | inactive | 1.67 nM | 2.94 nM | – | –
18 | COc1ccc2[nH]cc(C(C)(C)CNC(C)=O)c2c1 | 0.0072 nM | inactive | 1.12 nM | 2.75 nM | – | Activity [10]: Agonist; Activity [11]: Agonist
19 | COc1ccc2c(c1)c(C(C)CNC(C)=O)cn2C (stereo in doubt; (-)6a) [listing 2 of 2 here] | – | – | – | 0.27 nM | – | EC50 (Melanophore [1]; melanophore, read-out: EC50): 10.8 nM

Row | Structure (SMILES) | EC50 (Melanophore [1]; [14]) | Activity (Melanophore [2]) | Ki [3] | Ki [4] | IC50 (Melanophore [8]) | also measured
20 | CCCC(=O)NCC1(c2c[nH]c3ccc(OC)cc23)CCC1 | 2.56 nM | inactive | 116 nM | 57.4 nM | – | Activity [10]: Agonist; Activity [11]: Agonist
21 | COc1ccc2[nH]cc(C3(CNC(=O)C4CCC4)CCC3)c2c1 | – | – | 493 nM | 62.2 nM | > 10000 nM | Activity (Melanophore [9]): inactive
22 | CCCC(=O)NCC(C)(C)c1cn(C)c2ccc(OC)cc12 | 1 nM | inactive | 8.51 nM | 0.74 nM | – | Activity [10]: Agonist; Activity [11]: Agonist
23 | CC(=O)NCC1(c2cn(C)c3ccccc23)CCC1 | – | – | 2190 nM | 1260 nM | 1250 nM | EC50 (Melanophore [1]; melanophore): Not Active
24 | CCC(=O)NCC1(c2cn(C)c3ccccc23)CCC1 | – | – | 1510 nM | 1050 nM | 1150 nM | EC50 (Melanophore [1]; melanophore): Not Active
25 | COc1ccc2c(c1)c(C1(CNC(C)=O)CCCC1)cn2C | – | – | 148 nM | 66.1 nM | 628 nM | Activity (Melanophore [9]): inactive
26 | CCCC(=O)NCC(C)c1cn(C)c2ccc(OC)cc12 (configuration not stated) | 1 nM | inactive | 4.27 nM | 0.47 nM | – | –
27 | COc1ccc2c(c1)c(C(C)(C)CNC(C)=O)cn2C | 6.31 nM | inactive | 11.5 nM | 1.29 nM | – | –
28 | COc1ccc2c(c1)c(C(C)CNC(C)=O)cn2C (single isomer, unassigned; (+)) [listing 1 of 2 here] | – | – | – | 0.5 nM | – | EC50 (Melanophore [1]; melanophore, read-out: EC50): 0.98 nM
29 | COc1ccc2c(c1)c(C1(CNC(=O)C3CCC3)CCC1)cn2C | – | – | 714 nM | 3770 nM | > 10000 nM | EC50 (Melanophore [1]; melanophore): Not Active; Activity (Melanophore [9]): inactive
30 | COc1ccc2[nH]cc(C3(CNC(=O)C4CC4)CCC3)c2c1 | – | – | 57.8 nM | 28.9 nM | 2500 nM | Activity (Melanophore [9]): inactive
31 | COc1ccc2c(c1)c(C(C)CNC(C)=O)cn2C (single isomer, unassigned; (+)) [listing 2 of 2 here] | – | inactive | – | – | – | –
32 | CCC(=O)NCC1(c2cn(C)c3ccc(OC)cc23)CCCC1 | – | – | 302 nM | 102 nM | 811 nM | Activity (Melanophore [9]): inactive
33 | COc1ccc2c(c1)c(C1(CNC(=O)C3CCC3)CCCC1)cn2C | – | – | 479 nM | 407 nM | 1770 nM | Activity (Melanophore [9]): inactive
34 | COc1ccc2[nH]cc(C3(CNC(C)=O)CCC3)c2c1 | 1.67 nM | inactive | 8.2 nM | 3.3 nM | – | –
35 | Cn1cc(C2(CNC(=O)C3CC3)CCC2)c2ccccc21 | – | – | 617 nM | 1440 nM | 3440 nM | EC50 (Melanophore [1]; melanophore): Not Active
36 | CCC(=O)NCC1(c2c[nH]c3ccc(OC)cc23)CCC1 | 0.99 nM | inactive | 65.7 nM | 32 nM | – | –
37 | COc1ccc2c(c1)c(C1(CNC(C)=O)CCC1)cn2C | 1010 nM | – | 483 nM | 72 nM | 637 nM | Activity (Melanophore [5]): 8%
